{"source": "ChEMBL document CHEMBL4825680", "about": "“Structure-based discovery of potent and selective small-molecule inhibitors targeting signal transducer and activator of transcription 3 (STAT3)” (Eur J Med Chem, 2021)", "key": {"MDA-MB-468 [1]": {"tested_on": "MDA-MB-468", "assay": "Induction of apoptosis in human MDA-MB-468 cells assessed as increase in PARP cleavage at 1 uM after 48 hrs by Western blot analysis", "type": "functional, cell-based", "in_short": "(§1)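 Cells were treated with vehicle (0.1% DMSO) or compound, then analysed by western blot of RIPA lysates (20–50 μg protein, SDS-PAGE, PVDF) for PARP and cleaved caspase-7, with β-actin as loading control. Three independent experiments.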"}, "[2]": {"biological_target": "T1, Signal transducer and activator of transcription 3 (Homo sapiens, UniProt P40763)", "T1 sequence (P40763 whole entry)": "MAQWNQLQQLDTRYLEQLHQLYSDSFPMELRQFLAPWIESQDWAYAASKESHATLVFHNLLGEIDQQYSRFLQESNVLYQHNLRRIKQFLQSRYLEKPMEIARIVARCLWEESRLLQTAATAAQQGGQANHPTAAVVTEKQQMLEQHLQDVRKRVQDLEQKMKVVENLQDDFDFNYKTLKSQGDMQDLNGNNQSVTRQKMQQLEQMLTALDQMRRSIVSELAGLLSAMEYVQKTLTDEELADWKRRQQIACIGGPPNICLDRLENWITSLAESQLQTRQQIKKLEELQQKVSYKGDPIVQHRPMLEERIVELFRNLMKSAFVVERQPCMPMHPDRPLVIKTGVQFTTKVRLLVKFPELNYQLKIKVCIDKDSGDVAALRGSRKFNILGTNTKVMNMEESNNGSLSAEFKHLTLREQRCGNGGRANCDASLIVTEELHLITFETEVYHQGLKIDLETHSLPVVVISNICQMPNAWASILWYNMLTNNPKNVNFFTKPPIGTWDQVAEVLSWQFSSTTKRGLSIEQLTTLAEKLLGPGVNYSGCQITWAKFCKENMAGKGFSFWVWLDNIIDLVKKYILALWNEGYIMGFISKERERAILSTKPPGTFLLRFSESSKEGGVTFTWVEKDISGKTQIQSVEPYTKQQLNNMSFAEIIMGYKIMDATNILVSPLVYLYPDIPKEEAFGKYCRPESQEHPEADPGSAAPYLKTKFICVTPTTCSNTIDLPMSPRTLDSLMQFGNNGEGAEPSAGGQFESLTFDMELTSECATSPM", "assay": "Inhibition of STAT3 DNA binding in human MDA-MB-468 cells at 0.3 to 1 uM after 3 hrs by EMSA analysis", "type": "cell-based", "conditions": "dose 0.3-1 µM", "in_short": "(§2)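 Cells exposed to vehicle or compound for 3 h. Nuclear extracts prepared and BCA-quantified. Nuclear protein (8–10 µg) incubated with biotinylated STAT3 or STAT5 probe, resolved on 6% native polyacrylamide gel, transferred to nylon membrane and detected with a gel-shift kit.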"}, "A549": {"tested_on": "A549", "assay": "Antiproliferative activity against human A549 cells", "type": "functional, cell-based"}, "[3]": {"biological_target": "T1, Signal transducer and activator of transcription 3", "assay": "Binding affinity to STAT3 (unknown origin) […]"}, "[4]": {"assay": "Metabolic stability in human liver microsomes assessed as half life at 0.1 uM preincubated for 10 mins followed by NADPH addition and measured upto 60 mins by LC-MS/MS analysis", "type": "ADME, Microsome", "conditions": "time <=70 min", "in_short": "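Microsomes at 0.33 mg/mL in 0.1 M Tris pH 7.4 with 5 mM MgCl2; compound final 0.1 μM (0.01% DMSO, 0.005% BSA). Preincubated 10 min at 37 °C, then started with 1 mM NADPH. Sampled at 0, 7, 17, 30 and 60 min and quenched with cold methanol. Centrifuged, then analysed by LC-MS/MS.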"}, "[5]": {"biological_target": "T2, Signal transducer and activator of transcription 5A (Homo sapiens) (UniProt P42229)", "T2 sequence (whole entry)": "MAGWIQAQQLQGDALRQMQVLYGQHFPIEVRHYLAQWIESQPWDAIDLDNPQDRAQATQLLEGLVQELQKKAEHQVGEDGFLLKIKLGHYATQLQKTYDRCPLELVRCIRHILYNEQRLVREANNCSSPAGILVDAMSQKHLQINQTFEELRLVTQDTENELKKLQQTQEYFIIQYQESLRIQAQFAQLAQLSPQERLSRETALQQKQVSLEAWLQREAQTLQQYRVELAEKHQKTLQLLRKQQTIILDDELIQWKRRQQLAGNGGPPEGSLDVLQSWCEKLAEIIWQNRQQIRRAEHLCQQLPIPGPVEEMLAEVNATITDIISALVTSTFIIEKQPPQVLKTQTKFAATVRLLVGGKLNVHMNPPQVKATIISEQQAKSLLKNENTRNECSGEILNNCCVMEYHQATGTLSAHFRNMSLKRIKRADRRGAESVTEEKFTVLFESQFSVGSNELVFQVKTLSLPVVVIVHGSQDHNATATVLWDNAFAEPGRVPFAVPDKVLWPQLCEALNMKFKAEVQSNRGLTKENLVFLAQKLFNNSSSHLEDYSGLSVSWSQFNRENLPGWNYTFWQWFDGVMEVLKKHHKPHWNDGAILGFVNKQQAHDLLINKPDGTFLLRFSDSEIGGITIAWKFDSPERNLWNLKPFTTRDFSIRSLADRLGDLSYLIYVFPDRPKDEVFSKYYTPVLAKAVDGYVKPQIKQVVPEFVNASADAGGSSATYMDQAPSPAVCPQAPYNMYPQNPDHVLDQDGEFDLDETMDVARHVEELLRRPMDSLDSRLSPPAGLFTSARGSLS", "assay": "Inhibition of STAT5 DNA binding in human MDA-MB-468 cells at 3 uM after 3 hrs by EMSA analysis", "type": "cell-based", "in_short": "as §2"}, "[6]": {"assay": "AUC(0 to last) in Sprague-Dawley rat at 10 mg/kg, po measured up to 24 hrs by LC-MS/MS analysis", "type": "ADME, organism-based", "design": "route oral, dose 10 mg/kg, time <=24", "conditions": "in vivo", "in_short": "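Male SD rats given a single oral dose of 10 mg/kg in DMSO/0.5% HPMC (5/95, v/v). Blood was drawn at 0.25, 0.5, 1, 2, 4, 8 and 24 h, and plasma was analysed by LC-MS/MS on a BEH phenyl column with a formic acid water/acetonitrile mobile phase.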"}, "MDA231-LM2-4175": {"tested_on": "MDA231-LM2-4175", "assay": "Inhibition of colony formation in human MDA231-LM2-4175 cells at 0.3 uM after 10 to 15 days by crystal violet staining based assay", "type": "functional, cell-based", "conditions": "time 10-15 day", "in_short": "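Cells seeded at 0.5×10^3–1×10^3 per well; compound added the next day. Medium and compound renewed every 2–3 days. After about 10–15 days, colonies fixed with 4% paraformaldehyde, stained with crystal violet, scanned and quantified by image analysis. Triplicate.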"}, "[7]": {"assay": "Toxicity in NOD/SCID mouse xenografted with patient-derived breast cancer cells assessed as morphological change in spleen at 5 to 15 mg/kg, […] once daily for 20 days by HE staining based assay", "type": "organism-based", "conditions": "in vivo, iv, 480 h, dose 5-15 mg/kg, time 20 day", "in_short": "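Female NOD-SCID mice implanted subcutaneously in the flank with about 2 mm³ TNBC PDX fragments. At about 100 mm³ tumour volume, randomised n=6/group: vehicle (PBS with 15% Cremophor EL), 5 or 15 mg/kg intraperitoneally daily. Killed at day 20; heart, liver, spleen, lung and kidney collected for morphological examination.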"}, "MGC-803": {"tested_on": "MGC-803", "assay": "Antiproliferative activity against human MGC-803 cells", "type": "functional, cell-based"}, "MDA-MB-468 [8]": {"tested_on": "MDA-MB-468", "assay": "Induction of apoptosis in human MDA-MB-468 cells assessed as increase in caspase-7 cleavage at 1 uM after 48 hrs by Western blot analysis", "type": "functional, cell-based", "in_short": "as §1"}, "MDA-MB-231": {"tested_on": "MDA-MB-231", "assay": "Induction of apoptosis in human MDA-MB-231 cells assessed as increase in PARP cleavage at 3 uM after 48 hrs by Western blot analysis", "type": "functional, cell-based", "in_short": "as §1"}}, "note": "Active and inactive are the calls of the source. The calls are words filed in the database; no cut-off is given here."}
{"smiles": "O=C(Cc1c(-c2ccccc2)nc2ccccn12)Nc1ccc2c(c1)S(=O)(=O)C=C2", "values": [{"measurement": "Activity", "setting": "MDA-MB-468 [1]", "result": "Active"}, {"measurement": "inhibition", "setting": "[2]", "result": "Active"}, {"measurement": "IC50", "setting": "A549", "result": 1100, "unit": "nM"}, {"measurement": "Kd", "setting": "[3]", "result": 432, "unit": "nM"}, {"measurement": "half-life at 0.1 µM", "setting": "[4]", "result": 24.2, "unit": "min"}, {"measurement": "inhibition", "setting": "[5]", "result": "inactive"}, {"measurement": "AUC(0-t) at 24 h", "setting": "[6]", "result": 54.6, "unit": "ng·h/mL"}, {"measurement": "inhibition", "setting": "MDA231-LM2-4175", "result": "Active"}, {"measurement": "Activity", "setting": "[7]", "result": "Non-Toxic"}, {"measurement": "IC50", "setting": "MGC-803", "result": 1600, "unit": "nM"}, {"measurement": "Activity", "setting": "MDA-MB-468 [8]", "result": "Active"}, {"measurement": "Activity", "setting": "MDA-MB-231", "result": "Active"}]}
